The source made the active and inactive calls. The calls are words filed in the database; no cut-off is given here.
What was measured:
[1] = Increase in insulin secretion in Sprague-Dawley rat pancreas assessed per Langerhans islet; type: functional
Summary of the method: (§1)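 Islets from male Sprague-Dawley rats (360–390 g) are digested with collagenase XI (2.5 mg/ml, HBSS, 35 min, 37 °C), purified on a Histopaque gradient and handpicked. They are pre-incubated 60 min at 37 °C, 5% CO2, in KRB with 8.3 mM glucose. Medium insulin is measured by ELISA in pg/islet/h (n = 6–12) against untreated basal.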

[2] = Lactone formation at pH 1 after 4 hrs; settings: buffer, pH 1, 4 h
[3] = Lactone formation at pH 1 after 1 hr; settings: buffer, pH 1, 1 h
Rattus norvegicus = organism: Rattus norvegicus; assay: Increase in insulin secretion in Sprague-Dawley rat pancreatic Langerhans islets below 25 uM; type: functional; summary of the method: as §1
[4] = Increase in insulin secretion in Sprague-Dawley rat pancreas at 75 uM assessed per Langerhans islet; type: functional; summary of the method: as §1
[5] = Increase in insulin secretion in Sprague-Dawley rat pancreatic Langerhans islets at 25 uM; type: functional; summary of the method: as §1
[6] = Increase in insulin secretion in Sprague-Dawley rat pancreatic Langerhans islets at 200 uM; type: functional; summary of the method: as §1

| Lactone formation [2] [%] | Lactone formation [3] [%] | SMILES | Activity [1] [pg/h] | Activity (Rattus norvegicus) | Activity [4] [pg/h] | Activity [5] [%] | Activity [6] [%] |
| --- | --- | --- | --- | --- | --- | --- | --- |
| 32 | 10 | C[C@@H]([C@H](C)O)[C@H](N)C(=O)O | 45 | inactive | 100 |  |  |
|  |  | C[C@@H]([C@H](C)O)[C@@H]1NC(=O)NC1=O | 100 |  |  |  |  |
|  |  | C[C@@H]([C@H](C)O)[C@H]1NC(=O)NC1=O | 100 |  |  | 120 |  |
|  |  | CCOc1cc(CC(=O)N[C@@H](CC(C)C)c2ccccc2N2CCCCC2)ccc1C(=O)O [REPAGLINIDE] | 100 |  |  |  | 100 |

— ChEMBL document CHEMBL1155859, “Synthesis of hydantoin analogues of (2S,3R,4S)-4-hydroxyisoleucine with insulinotropic properties” (Bioorg Med Chem Lett, 2008)
